The text below walks through data of ChEMBL document CHEMBL1140972, “Synthesis and structure-activity relationship of 3-phenylquinoxaline 1,4-di-N-oxide derivatives as antimalarial agents” (Eur J Med Chem, 2008).

In series [1] the test system is Plasmodium falciparum. Nature of the series: Antimalarial activity after 48 hrs against chloroquine-sensitive Plasmodium falciparum 3D7 by [3H]hypoxanthine uptake. Type of series: functional, organism-based. Summed up: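 Asynchronous culture (65-75% rings, 0.5% parasitemia, 2.5% final hematocrit) in RPMI 1640 with 0.5% Albumax II, 0.2% glucose, 0.03% L-glutamine and 5 µM hypoxanthine. Triplicate wells with a 3-fold series of 10.0–0.0412 µg/mL; final DMSO ≤0.01%. 37 °C, 5% CO2: 24 h, then 0.2 µCi/well [3H]hypoxanthine for a further 24 h. Frozen, harvested, scintillation-counted. IC50 from curve fit; mean of 2–3 experiments.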

The test system of series [2] is Plasmodium falciparum. Nature of the series: Antimalarial activity after 48 hrs against chloroquine-resistant Plasmodium falciparum K1 by [3H]hypoxanthine uptake. Type of series: functional, organism-based. Summed up:
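Asynchronous P. falciparum K1 culture (65-75% ring stage, 0.5% parasitemia; chloroquine, pyrimethamine, cycloguanil resistant) at 2.5% hematocrit in RPMI 1640 with 0.5% Albumax II, glucose, L-glutamine, 5 µM hypoxanthine. Triplicate 3-fold dilutions 10.0–0.0412 µg/mL, DMSO ≤0.01% final, 37 °C, 5% CO2. [3H]-hypoxanthine (0.2 µCi/well) added at 24 h, incorporation counted after further 24 h. IC50 by curve fit, 2–3 experiments.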

In the next series the test system is KB. Nature of the series: Cytotoxicity against human KB cells after 48 hrs by alamar blue assay. It counts as cell-based. (Resazurin is reduced to fluorescent resorufin, in cell work by metabolically active cells.)
Series [3] is described as follows: Selectivity index, ratio of IC50 for human KB cells to IC50 for chloroquine-sensitive Plasmodium falciparum 3D7. Type of series: toxicity, cell-based. Particulars: read-out: Ratio IC50. Summed up:
(§1)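 KB IC50 divided by the parasite IC50 (K1 or 3D7). KB cells seeded at 4×10^4 cells/mL in RPMI 1640 with 10% heat-inactivated FCS and grown 24 h. Triplicate dilution series then added for 72 h. AlamarBlue for 2–4 h, fluorescence ex 530/em 585 nm, IC50 by curve fit. Podophyllotoxin as positive control.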

Series [4] is described as follows: Selectivity index, ratio of IC50 for human KB cells to IC50 for chloroquine-resistant Plasmodium falciparum K1. Type of series: toxicity, cell-based. Particulars: read-out: Ratio IC50. In a few lines: as §1
A short description of series [5]: Resistant index, ratio of IC50 for chloroquine-resistant Plasmodium falciparum K1 to IC50 for chloroquine-sensitive Plasmodium falciparum 3D7. Type of series: functional. In a few lines: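 IC50 against K1 divided by IC50 against 3D7 (drug-sensitive NF54 clone). Both from [3H]-hypoxanthine incorporation over 48 h: asynchronous cultures at 0.5% parasitemia, 2.5% hematocrit, 3-fold dilutions 10.0–0.0412 µg/mL in triplicate. Label added at 24 h. Means of 2–3 independent experiments.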

Some results are limits rather than exact numbers.

One may read the IC50 as the point on the concentration scale where inhibition reaches its midpoint. Regarding `N#Cc1c(-c2ccc(OC(F)(F)F)cc2)[n+]([O-])c2ccccc2[n+]1[O-]`, the IC50 in the series on Plasmodium falciparum [1] turned out to be 1.27 µM; with Plasmodium falciparum [2], 270 nM; in the series on KB it was 2.76 µM. Moreover, the selectivity ratio in series [3] is 2.17; in series [4], 10.3. Moreover, the Ratio IC50 in series [5] was found to be 0.21.
The molecule `COC(=O)c1ccc(-c2c(C#N)[n+]([O-])c3cc(F)ccc3[n+]2[O-])cc1` displayed an IC50 in the series on Plasmodium falciparum [1] of over 20 µM.
As for `COc1ccc2c(c1)[n+]([O-])c(C#N)c(-c1ccc(Cl)cc1)[n+]2[O-]`, the IC50 in the series on Plasmodium falciparum [1] was 0.73 µM; in the series with Plasmodium falciparum [2], 470 nM; with KB, 17.5 µM. Further, the selectivity ratio in series [3] came out at 24; in series [4], 37.5. In series [5], the Ratio IC50 was 0.64.
As to `N#Cc1c(-c2ccc(Cl)cc2)[n+]([O-])c2ccc(Cl)cc2[n+]1[O-]`, the IC50 in the series with Plasmodium falciparum [1] is over 5 µM.
In the series with Plasmodium falciparum [1], `N#Cc1c(-c2ccccc2)[n+]([O-])c2ccc(F)cc2[n+]1[O-]` registered an IC50 of over 10 µM.
In the series on Plasmodium falciparum [1], `O=C(O)c1c(-c2ccc(Cl)cc2)[n+]([O-])c2ccccc2[n+]1[O-]` had an IC50 of over 10 µM.
With `N#Cc1c(-c2ccc(Cl)cc2)[n+]([O-])c2ccccc2[n+]1[O-]`, the results for the IC50 with Plasmodium falciparum [1], in the series with Plasmodium falciparum [2] and with KB were 1.01 µM, 410 nM and 9.73 µM, respectively. In addition, the figures for the selectivity ratio in series [3] and in series [4] were 9.63 and 23.6, respectively. Also, the Ratio IC50 in series [5] turned out to be 0.41.
Turning to `N#Cc1c(-c2ccccc2)[n+]([O-])c2ccccc2[n+]1[O-]`, in the series with Plasmodium falciparum [1], the IC50 amounted to 2.35 µM.
Turning to `COc1ccc(-c2c(C#N)[n+]([O-])c3ccccc3[n+]2[O-])cc1`, the IC50 in the series with Plasmodium falciparum [1] turned out to be 3.14 µM. The IC50 values of the last two molecules are within 1.5-fold of each other.
As for `CCOC(=O)c1c(-c2ccccc2)[n+]([O-])c2cc(C)c(C)cc2[n+]1[O-]`, the IC50 is 1.18 µM in the series on Plasmodium falciparum [1], over 10000 nM with Plasmodium falciparum [2] and over 60 µM in the series on KB. Further, the selectivity ratio in series [3] is over 50.
For `N#Cc1c(-c2ccc(F)cc2)[n+]([O-])c2ccccc2[n+]1[O-]`, the IC50 with Plasmodium falciparum [1] was found to be 3.91 µM.
On to `N#Cc1c(-c2ccc(OC(F)(F)F)cc2)[n+]([O-])c2ccc(C(F)(F)F)cc2[n+]1[O-]`, for which the results for the IC50 in the series with Plasmodium falciparum [1], in the series with Plasmodium falciparum [2] and in the series with KB were 1.93 µM, 550 nM and 13.5 µM, respectively. Further, the selectivity ratio in series [3] came out at 6.97; in series [4], 24.4. For the same molecule, the Ratio IC50 in series [5] amounted to 0.28.
In the series on Plasmodium falciparum [1], `Cc1ccc(-c2c(C#N)[n+]([O-])c3cc(F)ccc3[n+]2[O-])cc1` gave an IC50 of over 10 µM.
On to `Cc1ccc2c(c1)[n+]([O-])c(C#N)c(-c1ccc(F)cc1)[n+]2[O-]`, for which the IC50 with Plasmodium falciparum [1] is 0.88 µM; in the series on Plasmodium falciparum [2], 370 nM; in the series with KB it was 11.2 µM. The selectivity ratio in series [3] worked out at 12.7; in series [4], 30.4. Also, in series [5], the Ratio IC50 is 0.42.
Regarding `N#Cc1c(-c2ccc(OC(F)(F)F)cc2)[n+]([O-])c2ccc(F)cc2[n+]1[O-]`, the values for the IC50 in the series with Plasmodium falciparum [1], in the series on Plasmodium falciparum [2] and in the series on KB were 1.7 µM, over 8000 nM and 2.61 µM, respectively. The selectivity ratio in series [3] stood at 1.54.
In the case of `N#Cc1c(-c2ccc(Cl)cc2)[n+]([O-])c2ccc(F)cc2[n+]1[O-]`, in the series on Plasmodium falciparum [1], it took 4.21 µM to reach half-maximal inhibition (IC50).
Consider `N#Cc1c(-c2ccc(F)cc2)[n+]([O-])c2ccc(Cl)cc2[n+]1[O-]`, for which, in the series on Plasmodium falciparum [1], half-maximal inhibition (IC50) was put at 5.83 µM.
On the same count and under the same terms, the same measure for `Cc1ccc(-c2c(C#N)[n+]([O-])c3cc(Cl)ccc3[n+]2[O-])cc1`: over 10 µM.
On to `Cc1ccc2c(c1)[n+]([O-])c(C#N)c(-c1ccc(OC(F)(F)F)cc1)[n+]2[O-]`, for which the IC50 amounted to 0.75 µM with Plasmodium falciparum [1], 380 nM with Plasmodium falciparum [2] and 8.12 µM in the series with KB. In addition, the values for the selectivity ratio in series [3] and in series [4] were 10.8 and 21.4, respectively. In series [5], the Ratio IC50 came to 0.51.
`CCOC(=O)c1c(-c2ccccc2)[n+]([O-])c2ccc(Cl)cc2[n+]1[O-]`: the IC50 in the series with Plasmodium falciparum [1] is 3.22 µM. This lies in the single-digit micromolar range.
Same read-out and setting: the same measure for `COc1ccc(-c2c(C#N)[n+]([O-])c3cc(F)ccc3[n+]2[O-])cc1`: over 20 µM.
`COc1cc([C@@H]2c3cc4c(cc3[C@H](O)[C@H]3COC(=O)[C@H]23)OCO4)cc(OC)c1OC` [PODOFILOX] gave an IC50 in the series on KB of 0.003 µM. That is a single-digit nanomolar value.
On to `CCOC(=O)c1c(-c2ccc(Cl)cc2)[n+]([O-])c2ccccc2[n+]1[O-]`, for which the IC50 in the series with Plasmodium falciparum [1] is over 10 µM.
`COc1ccc(-c2c(C#N)[n+]([O-])c3cc(C(F)(F)F)ccc3[n+]2[O-])cc1` returned an IC50 with Plasmodium falciparum [1] of 2.44 µM. This counts as single-digit micromolar.
The same measure, in the same setting: next, `N#Cc1c(-c2ccc(OC(F)(F)F)cc2)[n+]([O-])c2cc(Cl)c(Cl)cc2[n+]1[O-]`: over 10 µM; `COC(=O)c1ccc(-c2c(C#N)[n+]([O-])c3cc(Cl)ccc3[n+]2[O-])cc1`: over 20 µM; `CCOC(=O)c1c(-c2ccccc2)[n+]([O-])c2ccccc2[n+]1[O-]`: over 10 µM.
Still for that read-out and setting: the same measure for `Cc1ccc(-c2c(C#N)[n+]([O-])c3ccccc3[n+]2[O-])cc1`: 3.46 µM.
Consider `CCN(CC)CCCC(C)Nc1ccnc2cc(Cl)ccc12` (centres undefined) [CHLOROQUINE], for which half-maximal inhibition with KB (IC50) required 110 µM.
On to `CCOC(=O)c1c(-c2ccccc2)[n+]([O-])c2ccc(C)cc2[n+]1[O-]`, for which the IC50 in the series with Plasmodium falciparum [1] was over 10 µM.
For the molecule `COc1ccc(-c2c(C#N)[n+]([O-])c3cc(C)c(C)cc3[n+]2[O-])cc1`, in the series with Plasmodium falciparum [1], the IC50 was determined as 3.02 µM.
Still for that read-out and setting: the same measure for `Cc1ccc(-c2c(C(=O)O)[n+]([O-])c3ccccc3[n+]2[O-])cc1`: over 10 µM; for `COc1ccc(-c2c(C#N)[n+]([O-])c3cc(Cl)c(Cl)cc3[n+]2[O-])cc1`: over 20 µM; for `COc1ccc(-c2c(C#N)[n+]([O-])c3cc(C)ccc3[n+]2[O-])cc1`: 2.77 µM.
Still for that read-out and setting: the same measure for `CCOC(=O)c1c(-c2ccc(C)cc2)[n+]([O-])c2ccccc2[n+]1[O-]`: over 10 µM.
Molecule `N#Cc1c(-c2ccc(F)cc2)[n+]([O-])c2cc(Cl)c(Cl)cc2[n+]1[O-]` yielded an IC50 in the series on Plasmodium falciparum [1] of over 10 µM.
Turning to `COC(=O)c1ccc(-c2c(C#N)[n+]([O-])c3cc(C)ccc3[n+]2[O-])cc1`, the IC50 in the series on Plasmodium falciparum [1] is 2.15 µM.
The same measure, in the same setting: the same measure for `N#Cc1c(-c2ccc(F)cc2)[n+]([O-])c2ccc(F)cc2[n+]1[O-]`: 5.78 µM; for `CCOC(=O)c1c(-c2ccccc2)[n+]([O-])c2ccc(OC)cc2[n+]1[O-]`: over 10 µM.
Still for that read-out and setting: next, `COC(=O)c1ccc(-c2c(C#N)[n+]([O-])c3cc(C(F)(F)F)ccc3[n+]2[O-])cc1`: 2.03 µM; `COC(=O)c1ccc(-c2c(C#N)[n+]([O-])c3cc(OC)ccc3[n+]2[O-])cc1`: 3.16 µM.
The molecule `COc1ccc(-c2c(C#N)[n+]([O-])c3cc(OC)ccc3[n+]2[O-])cc1` displayed an IC50 in the series with Plasmodium falciparum [1] of 2.29 µM. This IC50 and that of the molecule before are within 1.5-fold of each other.
Still for that read-out and setting: next, `COC(=O)c1ccc(-c2c(C#N)[n+]([O-])c3ccccc3[n+]2[O-])cc1`: 6.54 µM; `N#Cc1c(-c2ccccc2)[n+]([O-])c2ccc(Cl)cc2[n+]1[O-]`: over 5 µM.
`CCOC(=O)c1c(-c2ccccc2)[n+]([O-])c2cc(F)c(F)cc2[n+]1[O-]`: the IC50 with Plasmodium falciparum [1] is over 10 µM.
On the same count and under the same terms, the same measure for `Cc1cc2c(cc1C)[n+]([O-])c(-c1ccc(OC(F)(F)F)cc1)c(C#N)[n+]2[O-]`: over 5 µM; for `CCOC(=O)c1c(-c2ccccc2)[n+]([O-])c2cc(Cl)c(Cl)cc2[n+]1[O-]`: over 7 µM; for `COc1ccc(-c2c(C#N)[n+]([O-])c3cc(Cl)ccc3[n+]2[O-])cc1`: over 10 µM.
